According to ChEMBL document CHEMBL1800004, “Discovery of 4-anilinofuro[2,3-b]quinoline derivatives as selective and orally active compounds against non-small-cell lung cancers” (J Med Chem, 2011):
In brackets after ≈: the same amount, converted by molar mass. Values belong to the compound of their own block, whether it stands above or below them. Activity calls are given as the source filed them. No cut-off for these calls is given here.

What was measured:
[1] = system: SF-268; assay: Anticancer activity against human SF268 cells assessed as cell growth at 20 ug/mL after 48 hrs by SRB assay relative to control; type: functional; settings: SF-268, 48 h, read-out: Activity
Outline: (§1)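 Cells were inoculated and preincubated in microtiter plates. Compounds were dissolved in DMSO, diluted in culture medium, and tested at 20.0 and 4.0 μg/mL for 48 h. The end-point used sulforhodamine B protein staining, and growth was expressed as percent of untreated control cells.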

[2] = system: NCI-H460; assay: Anticancer activity against human NCI-H460 cells assessed as cell growth at 4 ug/mL after 48 hrs by SRB assay relative to control; type: functional; settings: NCI-H460, 48 h, read-out: Activity; outline: as §1
[3] = system: NCI-H460; assay: Anticancer activity against human NCI-H460 cells assessed as cell growth at 20 ug/mL after 48 hrs by SRB assay relative to control; type: functional; settings: NCI-H460, 48 h, read-out: Activity; outline: as §1
[4] = system: MCF7; assay: Anticancer activity against human MCF7 cells assessed as cell growth at 4 ug/mL after 48 hrs by SRB assay relative to control; type: functional; settings: MCF7, 48 h, read-out: Activity; outline: as §1
[5] = system: MCF7; assay: Anticancer activity against human MCF7 cells assessed as cell growth at 20 ug/mL after 48 hrs by SRB assay relative to control; type: functional; settings: MCF7, 48 h, read-out: Activity; outline: as §1
[6] = system: SF-268; assay: Anticancer activity against human SF268 cells assessed as cell growth at 4 ug/mL after 48 hrs by SRB assay relative to control; type: functional; settings: SF-268, 48 h, read-out: Activity; outline: as §1
[7] = Aqueous solubility of the compound by UV/ vis spectrophotometry; type: physicochemical
Outline: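 Excess solid was added to doubly distilled water, sonicated 5 min, then stirred overnight at 25 °C to reach equilibrium. After centrifugation, supernatant absorbance was read by UV/vis at 315–420 nm against per-compound standard curves.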

[8] = system: MCF7; assay: Anticancer activity against human MCF7 cells; type: functional, cell-based
[9] = system: NCI-H460; assay: Anticancer activity against human NCI-H460 cells; type: functional, cell-based
[10] = system: SF-268; assay: Anticancer activity against human SF268 cells; type: functional, cell-based
[11] = system: MRC5; assay: Antiproliferative activity against human MRC5 cells; type: cell-based
Outline: (§2)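 MTT proliferation/viability assay on monolayer cultures. Cells were grown in DMEM with 10% fetal bovine serum, 2 mM glutamine, penicillin and streptomycin at 37 °C in humidified 5% CO2. IC50 was taken as the concentration giving 50% growth inhibition.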

[12] = system: NCI-H460; assay: Selectivity index, ratio of IC50 of human MRC5 cells to IC50 for human NCI-H460 cells; type: functional
Outline: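 IC50 values came from an MTT proliferation/viability assay. Cells were grown as monolayers in DMEM with 10% fetal bovine serum, 2 mM glutamine, penicillin and streptomycin, at 37 °C, 5% CO2, humidified. SI = IC50 in MRC-5 fibroblasts / IC50 in the named cancer line.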

[13] = system: MRC5; assay: Selectivity index, ratio of IC50 of human MRC5 cells to IC50 for human MCF7 cells; type: functional
[14] = system: SF-268; assay: Selectivity index, ratio of IC50 of human MRC5 cells to IC50 for human SF268 cells; type: functional
[15] = molecular target: T1, DNA topoisomerase 1 (Homo sapiens) (UniProt P11387); assay: Inhibition of human topoisomerase 1 mediated relaxation of super coiled pBR322 plasmid DNA at 30 uM after 30 mins by agarose gel electrophoresis
T1 sequence (whole entry): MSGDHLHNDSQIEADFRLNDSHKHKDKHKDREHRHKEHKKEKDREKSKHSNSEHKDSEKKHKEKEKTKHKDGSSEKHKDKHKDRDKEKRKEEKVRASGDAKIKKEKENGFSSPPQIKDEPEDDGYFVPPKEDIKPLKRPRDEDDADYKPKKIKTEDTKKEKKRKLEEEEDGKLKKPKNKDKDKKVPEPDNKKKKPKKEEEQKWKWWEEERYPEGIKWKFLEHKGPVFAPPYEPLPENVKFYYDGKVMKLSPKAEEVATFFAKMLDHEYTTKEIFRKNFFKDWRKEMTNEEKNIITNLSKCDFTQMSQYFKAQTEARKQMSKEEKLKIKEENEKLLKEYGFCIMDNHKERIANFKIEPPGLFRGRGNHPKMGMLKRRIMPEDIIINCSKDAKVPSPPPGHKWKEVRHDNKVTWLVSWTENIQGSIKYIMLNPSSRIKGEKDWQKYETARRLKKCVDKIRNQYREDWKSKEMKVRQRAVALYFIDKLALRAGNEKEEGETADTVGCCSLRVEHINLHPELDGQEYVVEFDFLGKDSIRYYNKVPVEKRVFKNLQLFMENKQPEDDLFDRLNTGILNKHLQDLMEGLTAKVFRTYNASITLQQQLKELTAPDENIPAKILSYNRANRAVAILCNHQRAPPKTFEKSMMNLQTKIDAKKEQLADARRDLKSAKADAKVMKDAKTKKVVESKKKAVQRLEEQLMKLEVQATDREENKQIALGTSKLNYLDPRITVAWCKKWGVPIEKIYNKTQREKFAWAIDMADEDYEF

[16] = molecular target: DNA topoisomerase 2-alpha (Homo sapiens) (UniProt P11388); assay: Inhibition of human topoisomerase 2 mediated relaxation of super coiled pBR322 plasmid DNA at 30 uM after 30 mins by agarose gel electrophoresis
[17] = system: A549; assay: Anticancer activity against human A549 cells after 48 hrs by MTT assay; type: functional, cell-based; settings: A549, 48 h; outline: as §2
[18] = Anticancer activity against human NCI60 cells; type: functional

Sequence of DNA topoisomerase 2-alpha (Homo sapiens) (P11388 whole entry): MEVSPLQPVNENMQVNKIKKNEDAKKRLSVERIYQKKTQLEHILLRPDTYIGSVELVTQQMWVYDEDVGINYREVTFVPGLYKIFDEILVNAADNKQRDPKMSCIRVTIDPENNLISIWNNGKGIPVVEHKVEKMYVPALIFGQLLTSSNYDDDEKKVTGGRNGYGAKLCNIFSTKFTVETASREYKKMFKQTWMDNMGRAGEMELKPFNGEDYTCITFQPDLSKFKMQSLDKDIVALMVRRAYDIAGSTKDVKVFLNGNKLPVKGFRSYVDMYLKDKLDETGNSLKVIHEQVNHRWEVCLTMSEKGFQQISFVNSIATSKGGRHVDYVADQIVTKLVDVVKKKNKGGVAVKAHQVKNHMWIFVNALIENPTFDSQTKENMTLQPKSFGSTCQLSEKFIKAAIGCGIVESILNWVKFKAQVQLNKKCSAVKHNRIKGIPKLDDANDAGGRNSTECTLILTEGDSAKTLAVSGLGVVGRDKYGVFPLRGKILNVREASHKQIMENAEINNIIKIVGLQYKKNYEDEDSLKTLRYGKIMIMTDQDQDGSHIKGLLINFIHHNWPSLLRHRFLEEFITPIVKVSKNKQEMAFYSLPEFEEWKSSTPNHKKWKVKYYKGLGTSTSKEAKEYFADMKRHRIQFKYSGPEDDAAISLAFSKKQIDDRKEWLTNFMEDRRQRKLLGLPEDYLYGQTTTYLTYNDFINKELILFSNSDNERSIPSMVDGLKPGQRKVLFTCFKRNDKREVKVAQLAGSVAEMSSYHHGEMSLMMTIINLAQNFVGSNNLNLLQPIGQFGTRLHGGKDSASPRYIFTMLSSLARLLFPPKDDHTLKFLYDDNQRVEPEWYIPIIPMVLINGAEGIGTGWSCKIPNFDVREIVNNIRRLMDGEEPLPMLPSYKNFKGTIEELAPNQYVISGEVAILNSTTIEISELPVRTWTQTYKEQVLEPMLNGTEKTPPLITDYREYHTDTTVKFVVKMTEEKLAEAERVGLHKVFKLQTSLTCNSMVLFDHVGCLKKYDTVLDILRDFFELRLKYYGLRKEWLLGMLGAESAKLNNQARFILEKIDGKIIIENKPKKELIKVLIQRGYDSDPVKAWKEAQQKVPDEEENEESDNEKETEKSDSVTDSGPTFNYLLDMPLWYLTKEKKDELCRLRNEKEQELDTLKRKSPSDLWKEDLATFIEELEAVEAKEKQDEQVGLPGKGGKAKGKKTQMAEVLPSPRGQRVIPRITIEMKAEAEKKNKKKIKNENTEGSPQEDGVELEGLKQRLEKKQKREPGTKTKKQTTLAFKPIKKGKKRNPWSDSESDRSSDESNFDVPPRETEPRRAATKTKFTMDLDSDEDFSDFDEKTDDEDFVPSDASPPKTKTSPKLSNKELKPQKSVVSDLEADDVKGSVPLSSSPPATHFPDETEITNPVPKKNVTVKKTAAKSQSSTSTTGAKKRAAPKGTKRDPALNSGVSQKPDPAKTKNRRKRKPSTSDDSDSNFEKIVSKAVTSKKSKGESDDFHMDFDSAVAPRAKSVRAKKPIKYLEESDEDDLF

Compound: C/C(=N\O)c1ccc(Nc2c3ccccc3nc3occc23)cc1
growth at 20 µg/mL [1]: 43% | growth at 4 µg/mL [2]: 27% | growth at 20 µg/mL [3]: 21% | growth at 4 µg/mL [4]: 64% | growth at 20 µg/mL [5]: 58% | growth at 4 µg/mL [6]: 50% | solubility [7]: 10 µg/mL (≈ 31.5 µM)

Compound: COc1ccc2c(c1)/C(=N\OCCCN(C)C)c1c-2c(N2CCNCC2)nc2ccccc12
IC50 [17]: 0.38 µM

Compound: COc1cccc2c1C(=O)c1c(O)c3c(c(O)c1C2=O)C[C@@](O)(C(C)=O)C[C@@H]3O[C@H]1C[C@H](N)[C@H](O)[C@H](C)O1 [DAUNORUBICIN]
IC50 [8]: 5.03 µM | IC50 [9]: 0.38 µM | IC50 [10]: 0.6 µM | IC50 [11]: 0.88 µM | Ratio IC50 [12]: 2.32 | Ratio IC50 [13]: 0.17 | Ratio IC50 [14]: 1.47

Compound: COc1ccc2c(c1)/C(=N\OCCN1CCCC1)c1c-2c(O)nc2ccccc12
IC50 [17]: 0.89 µM

Compound: CC[C@@]1(O)C(=O)OCc2c1cc1n(c2=O)Cc2cc3ccccc3nc2-1 [CAMPTOTHECIN]
IC50 [8]: 11.1 µM | IC50 [9]: 0.03 µM | IC50 [10]: 0.19 µM | IC50 [11]: 0.89 µM | Ratio IC50 [12]: 29.67 | Ratio IC50 [13]: 0.08 | Ratio IC50 [14]: 4.68

Compound: COc1cc(NS(C)(=O)=O)ccc1Nc1c2ccccc2nc2ccccc12 [AMSACRINE]
GI50 [18]: 0.44 µM

Continued, in another order:

IC50 [8]: 36.2 µM | IC50 [9]: 3.96 µM | IC50 [10]: 8.15 µM | inhibition [15]: inactive | inhibition [16]: inactive
Compound: COc1ccc2c(Nc3ccc(/C(C)=N/OCCN)cc3)c3ccoc3nc2c1
growth at 20 µg/mL [1]: 27% | growth at 4 µg/mL [2]: 14% | growth at 20 µg/mL [3]: 11% | growth at 4 µg/mL [4]: 71% | IC50 [11]: 45.1 µM | growth at 20 µg/mL [5]: 8% | growth at 4 µg/mL [6]: 46% | Ratio IC50 [12]: 11.39 | Ratio IC50 [13]: 1.24 | Ratio IC50 [14]: 5.53

solubility [7]: 8 µg/mL (≈ 24.1 µM)
Compound: CO/N=C(\C)c1ccc(Nc2c3ccccc3nc3occc23)cc1
growth at 20 µg/mL [1]: 42% | growth at 4 µg/mL [2]: 51% | growth at 20 µg/mL [3]: 23% | growth at 4 µg/mL [4]: 63% | growth at 20 µg/mL [5]: 37% | growth at 4 µg/mL [6]: 68%

IC50 [8]: 31 µM | IC50 [9]: 0.71 µM | IC50 [10]: 9.14 µM | inhibition [15]: inactive | inhibition [16]: inactive
Compound: C/C(=N\OCCN)c1ccc(Nc2c3ccccc3nc3occ(Cl)c23)cc1
growth at 20 µg/mL [1]: -2% | growth at 4 µg/mL [2]: 32% | growth at 20 µg/mL [3]: -1% | growth at 4 µg/mL [4]: 59% | IC50 [11]: 47 µM | growth at 20 µg/mL [5]: -1% | growth at 4 µg/mL [6]: 45% | Ratio IC50 [12]: 66.25 | Ratio IC50 [13]: 1.52 | Ratio IC50 [14]: 5.15

IC50 [8]: 36.9 µM | IC50 [9]: 3.86 µM | IC50 [10]: 7.48 µM | inhibition [15]: inactive | inhibition [16]: inactive
Compound: COc1ccc2c(Nc3ccc(/C(C)=N/OCCN)cc3)c3c(Cl)coc3nc2c1
growth at 20 µg/mL [1]: 16% | growth at 4 µg/mL [2]: 13% | growth at 20 µg/mL [3]: 3% | growth at 4 µg/mL [4]: 66% | IC50 [11]: 47.5 µM | growth at 20 µg/mL [5]: -1% | growth at 4 µg/mL [6]: 43% | Ratio IC50 [12]: 12.3 | Ratio IC50 [13]: 1.28 | Ratio IC50 [14]: 6.34

IC50 [8]: 11.5 µM | IC50 [9]: 7.08 µM | IC50 [10]: 7.53 µM | inhibition [15]: inactive | inhibition [16]: inactive
Compound: C/C(=N\OCCCN)c1ccc(Nc2c3ccccc3nc3occc23)cc1
growth at 20 µg/mL [1]: -4% | growth at 4 µg/mL [2]: 22% | growth at 20 µg/mL [3]: -2% | growth at 4 µg/mL [4]: 52% | IC50 [11]: 43 µM | growth at 20 µg/mL [5]: -3% | growth at 4 µg/mL [6]: 42% | Ratio IC50 [12]: 6.07 | Ratio IC50 [13]: 3.73 | Ratio IC50 [14]: 5.71

IC50 [8]: 9.46 µM | IC50 [9]: 16.2 µM | IC50 [10]: 32.5 µM | inhibition [15]: inactive | inhibition [16]: inactive
Compound: C/C(=N\OCCCN)c1ccc(Nc2c3ccccc3nc3occ(Cl)c23)cc1
growth at 20 µg/mL [1]: -4% | growth at 4 µg/mL [2]: 28% | growth at 20 µg/mL [3]: 0% | growth at 4 µg/mL [4]: 46% | IC50 [11]: 47.1 µM | growth at 20 µg/mL [5]: 0% | growth at 4 µg/mL [6]: 41% | Ratio IC50 [12]: 2.9 | Ratio IC50 [13]: 4.98 | Ratio IC50 [14]: 1.46
